Assay [1] concerns the target T1, Cyclin-dependent kinase 8 (Homo sapiens, UniProt P49336). The experiment in a line: Inhibition of CDK8 (unknown origin).
In assay [2] the target is T2, Protein cereblon/Cyclin-dependent kinase 8 (Homo sapiens) (UniProt P49336+Q96SW2). In words: Induction of CRBN-mediated CDK8 degradation in human Jurkat cells at 0.1 to 10 uM measured after 24 hrs by immunoblot analysis. It is filed as cell-based. In short, it runs like this:
(§1)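 Jurkat cells incubated with increasing concentrations (up to 20 μM in the widest series) for 24 h; lysate CDK8 levels read by immunoblot.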
On the technique in general: A western blot detects proteins with antibodies after separation by electrophoresis.

The target of assay [3] is T2, Protein cereblon/Cyclin-dependent kinase 8 (Homo sapiens). The experiment in a line: Induction of CRBN-mediated CDK8 degradation in human Jurkat cells at 1 uM measured after 6 hrs in presence of proteasome inhibitor bortezomib by immunoblot analysis. The format is cell-based. The procedure, abridged: (§2)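 Rescue design: Jurkat cells pretreated with bortezomib (10 μM), MLN4924, lenalidomide in excess, or an excess of a CDK8-binding analogue unable to bind CRBN, then exposed to the degrader; CDK8 levels assessed by immunoblot.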

Assay [4] deals with T1, Cyclin-dependent kinase 8. The experiment in a line: Induction of CDK8 degradation in human MOLT4 cells harboring CRBN deletion mutant at 0.1 to 5 uM measured after 24 hrs by immunoblot analysis. It is filed as cell-based. The procedure, abridged: (§3)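 Wild-type Molt4 cells and Molt4 cells with CRISPR/Cas9 deletion of CRBN were treated with increasing concentrations for 24 h; CDK8 in lysates detected by immunoblot.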

The target in assay [5] is T2, Protein cereblon/Cyclin-dependent kinase 8 (Homo sapiens). The experiment in a line: Induction of CRBN-mediated CDK8 degradation in wild-type human Jurkat cells at 20 uM measured after 24 hrs by immunoblot analysis. It is filed as cell-based. The procedure, abridged: as §1
Assay [6] has the same target. In words: Induction of CRBN-mediated CDK8 degradation in human Jurkat cells at 1 uM measured after 6 hrs in presence of N-((3S,17S)-17-(isoquinolin-7-yl)-10,13-dimethylhexadecahydro-1H-cyclopenta[a]phenanthren-3-yl)-Nmethyl-1-((2-(1-methyl-2,6-dioxopiperidin-3-yl)-1,3-dioxoisoindolin-4-yl)amino)-3,6,9,12-tetraoxapentadecan-15-amide by immunoblot analysis. It is filed as cell-based. In short, it runs like this:
as §2

Assay [7] has the same target. The experiment in a line: Induction of CRBN-mediated CDK8 degradation in wild-type human Jurkat cells at 1 to 10 uM measured after 24 hrs by immunoblot analysis. The format is cell-based. In short, it runs like this: as §1
Assay [8] shares this target. In words: Induction of CRBN-mediated CDK8 degradation in human Jurkat cells at 1 uM measured after 6 hrs in presence of lenalidomide by immunoblot analysis. The format is cell-based. The procedure, abridged:
as §2

The next assay has as its system Jurkat. The experiment in a line: Effect on CDK8 mRNA levels in human Jurkat cells at 1 uM after 24 hrs by qPCR analysis. It is filed as functional, cell-based. In short, it runs like this: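 Jurkat cells exposed to 1 μM or vehicle for 24 h; Cdk8 mRNA quantified by qPCR with two separate Cdk8 primer sets, normalized to Actin.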
(In general: Quantitative PCR measures a nucleic acid by following its amplification.)

Assay [9] deals with T2, Protein cereblon/Cyclin-dependent kinase 8 (Homo sapiens). In words: Induction of CRBN-mediated CDK8 degradation in human Jurkat cells at 1 uM measured after 6 hrs in presence of neddylation inhibitor MLN4924 by immunoblot analysis. It is filed as cell-based. The procedure, abridged: as §2
The target of assay [10] is Cyclin-dependent kinase 19 (Homo sapiens, UniProt Q9BWU1). The experiment in a line: Induction of CDK19 degradation in human Jurkat cells up to 20 uM measured after 24 hrs by immunoblot analysis.
Cyclin-dependent kinase 19, sequence (Q9BWU1 whole entry): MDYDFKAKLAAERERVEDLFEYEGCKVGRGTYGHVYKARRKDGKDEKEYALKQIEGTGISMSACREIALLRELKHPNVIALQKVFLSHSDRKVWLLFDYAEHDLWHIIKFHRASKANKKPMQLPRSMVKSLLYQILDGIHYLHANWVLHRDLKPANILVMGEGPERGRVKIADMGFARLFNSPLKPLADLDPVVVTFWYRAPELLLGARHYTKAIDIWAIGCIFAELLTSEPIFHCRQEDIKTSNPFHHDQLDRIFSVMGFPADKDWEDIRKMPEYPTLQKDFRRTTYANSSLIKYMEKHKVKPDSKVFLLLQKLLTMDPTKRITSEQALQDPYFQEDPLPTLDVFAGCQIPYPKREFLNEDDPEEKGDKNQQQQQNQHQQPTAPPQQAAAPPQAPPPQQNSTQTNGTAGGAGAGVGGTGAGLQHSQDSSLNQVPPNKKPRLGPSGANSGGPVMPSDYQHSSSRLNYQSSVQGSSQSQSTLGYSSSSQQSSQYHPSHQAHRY
Assay [11] concerns the target T2, Protein cereblon/Cyclin-dependent kinase 8 (Homo sapiens). The experiment in a line: Induction of CRBN-mediated CDK8 degradation in wild-type human MOLT4 cells at 5 uM measured after 24 hrs by immunoblot analysis. In short, it runs like this: as §3
Assay [12] has the same target. The experiment in a line: Induction of CRBN-mediated CDK8 degradation in human Jurkat cells at 1 uM measured after 6 to 24 hrs by immunoblot analysis. It is filed as cell-based. In short, it runs like this: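 Jurkat cells given 0.1 or 1 μM; lysates collected at 6 and 24 h and probed for CDK8 by immunoblot.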
The target in assay [13] is Protein cereblon/Cyclin-dependent kinase 19 (Homo sapiens) (UniProt Q9BWU1+Q96SW2). The experiment in a line: Induction of CRBN-mediated CDK19 degradation in wild-type human Jurkat cells up to 20 uM measured after 24 hrs by immunoblot analysis. It is filed as cell-based. The procedure, abridged: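 Jurkat cells treated for 24 h; CDK19 protein in cell lysates assessed by immunoblot.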
Protein cereblon/Cyclin-dependent kinase 19 (Homo sapiens), sequence (Q96SW2 whole entry, looked up): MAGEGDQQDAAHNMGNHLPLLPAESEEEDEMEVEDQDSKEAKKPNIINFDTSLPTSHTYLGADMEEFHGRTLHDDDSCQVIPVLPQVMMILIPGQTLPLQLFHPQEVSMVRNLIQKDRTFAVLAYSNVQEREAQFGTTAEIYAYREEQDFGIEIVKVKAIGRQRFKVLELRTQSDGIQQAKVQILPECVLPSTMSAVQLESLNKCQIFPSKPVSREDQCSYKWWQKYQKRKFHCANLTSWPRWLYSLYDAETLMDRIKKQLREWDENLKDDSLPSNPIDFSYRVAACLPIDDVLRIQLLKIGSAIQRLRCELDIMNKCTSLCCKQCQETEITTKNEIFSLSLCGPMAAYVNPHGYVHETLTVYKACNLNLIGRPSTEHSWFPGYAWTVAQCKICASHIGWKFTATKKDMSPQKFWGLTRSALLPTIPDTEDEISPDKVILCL
Protein cereblon/Cyclin-dependent kinase 19 (Homo sapiens), sequence (Q9BWU1 whole entry, looked up): as the sequence (Q9BWU1 whole entry) above

The target of assay [14] is T2, Protein cereblon/Cyclin-dependent kinase 8 (Homo sapiens). In words: Induction of CRBN-mediated CDK8 degradation in human Jurkat cells at 0.1 to 1 uM measured after 6 to 24 hrs by immunoblot analysis. The format is cell-based. The procedure, abridged:
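Jurkat cells were treated with compound at 0.1 or 1 μM. Lysates were collected at 6 and 24 h, and CDK8 protein levels were assessed by immunoblot.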

The target of assay [15] is T1, Cyclin-dependent kinase 8. In words: Inhibition of CDK8 in human HepG2 cells assessed as reduction in IFNgamma-induced STAT1 phosphorylation at S727 measured after 18 hrs by Western blot analysis. It is filed as cell-based.
The target in assay [16] is T2, Protein cereblon/Cyclin-dependent kinase 8 (Homo sapiens). In words: Induction of CRBN-mediated CDK8 degradation in human Jurkat cells up to 10 uM measured after 24 hrs by immunoblot analysis. It is filed as cell-based. In short, it runs like this: as §1

The source made the active and inactive calls. The rule behind the calls is not given here.

These results are taken from ChEMBL document CHEMBL4145630, “Development of Highly Potent and Selective Steroidal Inhibitors and Degraders of CDK8” (ACS Med Chem Lett, 2018).

T2 sequence (P49336 whole entry, looked up): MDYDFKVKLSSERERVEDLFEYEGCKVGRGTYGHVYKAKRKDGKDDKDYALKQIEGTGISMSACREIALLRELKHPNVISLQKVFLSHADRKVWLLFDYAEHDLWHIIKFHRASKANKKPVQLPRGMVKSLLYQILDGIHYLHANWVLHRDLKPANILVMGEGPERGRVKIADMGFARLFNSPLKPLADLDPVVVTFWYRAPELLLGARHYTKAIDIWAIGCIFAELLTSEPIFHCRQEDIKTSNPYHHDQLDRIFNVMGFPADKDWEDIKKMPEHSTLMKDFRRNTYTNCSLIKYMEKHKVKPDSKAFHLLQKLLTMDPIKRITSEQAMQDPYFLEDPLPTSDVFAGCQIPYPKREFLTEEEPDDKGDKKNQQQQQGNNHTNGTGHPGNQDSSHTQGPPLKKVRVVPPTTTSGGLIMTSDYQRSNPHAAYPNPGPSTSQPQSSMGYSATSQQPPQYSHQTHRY
T2 sequence (Q96SW2 whole entry, looked up): as the sequence (Q96SW2 whole entry, looked up) above
T1 sequence (P49336 whole entry): as the sequence (P49336 whole entry, looked up) above

As to `C[C@]12CC[C@H](O)C[C@@H]1CC[C@@H]1[C@@H]2CC[C@]2(C)[C@@H](c3ccc4ccncc4c3)CC[C@@H]12`, in assay [1], the IC50 (usually the concentration that inhibits the measured activity by half) came out at 0.208 µM.

On to `C[C@]12CC[C@H](O)CC1=CC[C@@H]1[C@@H]2CC[C@]2(C)C(c3ccc4nc(N)ncc4c3)=CC[C@@H]12`, for which the midpoint of inhibition in [1], the IC50, lay at 2.3 µM. Against the preceding compound, the IC50 is about 11-fold higher.

Regarding `C[C@]12CC[C@H](O)CC1=CC[C@@H]1[C@@H]2CC[C@]2(C)C(c3ccc4cn[nH]c4c3)=CC[C@@H]12`, the 50% inhibitory concentration (IC50) in assay [1] was greater than 10 µM.

`CN[C@H]1CC[C@@]2(C)[C@@H](CC[C@@H]3[C@@H]2CC[C@]2(C)[C@@H](c4ccc5ccncc5c4)CC[C@@H]32)C1`: 1.32 µM corresponded to half-maximal inhibition in [1] (IC50). This counts as single-digit micromolar.

`CN(C(=O)CCOCCOCCNc1cccc2c1C(=O)N(C1CCC(=O)NC1=O)C2=O)[C@H]1CC[C@@]2(C)[C@@H](CC[C@@H]3[C@@H]2CC[C@]2(C)[C@@H](c4ccc5ccncc5c4)CC[C@@H]32)C1` (stereo partly specified): the result in assay [2] was inactive. The same compound showed an IC50 in [1] of 0.192 µM.

Regarding `C[C@]12CC[C@H]3[C@@H](CC=C4C[C@@H](O)CC[C@@]43C)[C@@H]1CC[C@@H]2c1ccc2c(N)n[nH]c2c1`, the IC50 in assay [1] stood at 0.682 µM.

Regarding `CN(C(=O)CCOCCOCCOCCOCCNc1cccc2c1C(=O)N(C1CCC(=O)NC1=O)C2=O)[C@H]1CC[C@@]2(C)[C@@H](CC[C@@H]3[C@@H]2CC[C@]2(C)[C@@H](c4ccc5ccncc5c4)CC[C@@H]32)C1` (stereo partly specified), the outcome (in assay [3]; in assay [4]; in assay [5]; in [6]; in assay [8]; in the assay with Jurkat) was inactive. Also, the outcome in assay [9], in assay [10] and in assay [13] was inactive. In addition, it took 0.159 µM to reach half-maximal inhibition in assay [1] (IC50). Also, the outcome in assay [7], in assay [11] and in assay [12] was Active.

With `C[C@]12CC[C@H](O)CC1=CC[C@@H]1[C@@H]2CC[C@]2(C)C(c3ccc4c(N)n[nH]c4c3)=CC[C@@H]12`, the IC50 in assay [1] amounted to 1.52 µM.

Turning to `CN(CCCCCOCCOCCNc1cccc2c1C(=O)N(C1CCC(=O)NC1=O)C2=O)[C@H]1CC[C@@]2(C)[C@@H](CC[C@@H]3[C@@H]2CC[C@]2(C)[C@@H](c4ccc5ccncc5c4)CC[C@@H]32)C1` (stereo partly specified), the result in [14] was inactive.

In assay [1], `CN(C)[C@H]1CC[C@@]2(C)[C@@H](CC[C@@H]3[C@@H]2CC[C@]2(C)[C@@H](c4ccc5ccncc5c4)CC[C@@H]32)C1` had an IC50 of 0.024 µM.

The compound `C[C@]12CC[C@H](O)CC1=CC[C@@H]1[C@@H]2CC[C@]2(C)C(c3ccc4cnncc4c3)=CC[C@@H]12` gave an IC50 in assay [1] greater than 10 µM.

`CN(C)[C@H]1C[C@@]23CC[C@@]4(O2)C(=CC[C@]2(C)C(c5ccc6ccncc6c5)=CCC24)C=C3[C@@H](O)[C@@H]1O` (stereo partly specified): the inhibition result in assay [15] was “Dose-dependent effect”.

Regarding `CN(C)[C@@H]1CC[C@@]2(C)[C@@H](CC[C@@H]3[C@@H]2CC[C@]2(C)[C@@H](c4ccc5ccncc5c4)CC[C@@H]32)C1`, in assay [1], half-maximal inhibition (IC50) required 0.064 µM.

In assay [1], `C[C@]12CC[C@H](O)CC1=CC[C@@H]1[C@@H]2CC[C@]2(C)C(c3ccc4cnccc4c3)=CC[C@@H]12` gave an IC50 of 8.24 µM.

For the compound `CN1C(=O)CCC(N2C(=O)c3cccc(NCCOCCOCCOCCOCCC(=O)N(C)[C@H]4CC[C@@]5(C)[C@@H](CC[C@@H]6[C@@H]5CC[C@]5(C)[C@@H](c7ccc8ccncc8c7)CC[C@@H]65)C4)c3C2=O)C1=O` (stereo partly specified), in [16], the outcome was inactive. Besides, the IC50 in [1] amounted to 0.443 µM.

Compound `CC(=O)N(C)[C@H]1CC[C@@]2(C)[C@@H](CC[C@@H]3[C@@H]2CC[C@]2(C)[C@@H](c4ccc5ccncc5c4)CC[C@@H]32)C1` had a half-maximal inhibitory concentration (IC50) in assay [1] of 0.034 µM.

On to `C[C@]12CC[C@H](N3CCOCC3)C[C@@H]1CC[C@@H]1[C@@H]2CC[C@]2(C)[C@@H](c3ccc4ccncc4c3)CC[C@@H]12`, for which the 50% inhibitory concentration (IC50) in assay [1] came out at 0.12 µM. This IC50 lies about 3.5-fold higher than the previous one.

For `C[C@]12CC[C@H](O)C[C@@H]1CC[C@@H]1[C@@H]2CC[C@]2(C)C(c3ccc4ccncc4c3)=CC[C@@H]12`, in [1], the 50% inhibitory concentration (IC50) was found to be 1.01 µM. This IC50 is about 8.4-fold higher than that of the compound before.

In turn, `C[C@]12CC[C@H](n3ccnn3)C[C@@H]1CC[C@@H]1[C@@H]2CC[C@]2(C)[C@@H](c3ccc4ccncc4c3)CC[C@@H]12` displayed a concentration for half-maximal inhibition (IC50) in assay [1] of 0.024 µM.

On to `C[C@]12CC[C@H]3[C@@H](CC=C4C[C@@H](O)CC[C@@]43C)[C@@H]1CC[C@@H]2c1ccc2[nH]ncc2c1`, for which the concentration for half-maximal inhibition (IC50) in [1] was greater than 10 µM.

`C[C@]12CC[C@H]3[C@@H](CC=C4C[C@@H](O)CC[C@@]43C)[C@@H]1CC[C@@H]2c1ccc2ccncc2c1`: half-maximal inhibition in assay [1] (IC50) required 0.048 µM. In other words, the double-digit nanomolar range.

As to `C[C@]12CC[C@H]3[C@@H](CC=C4C[C@@H](O)CC[C@@]43C)[C@@H]1CC[C@@H]2c1ccc2nc(N)ncc2c1`, inhibition in [1] was half-maximal at 0.108 µM (IC50). Compared with the last compound, the IC50 is about 2.2-fold higher.

`C[C@]12CC[C@H]3[C@@H](CC=C4C[C@@H](O)CC[C@@]43C)[C@@H]1CC[C@@H]2c1ccc2cnccc2c1` gave an IC50 in assay [1] of 6 µM.

As for `C[C@]12CC[C@H]3[C@@H](CC=C4C[C@@H](O)CC[C@@]43C)[C@@H]1CC[C@@H]2c1ccc2cnncc2c1`, the IC50 in assay [1] was greater than 10 µM.

`C[C@]12CC[C@H](O)CC1=CC[C@@H]1[C@@H]2CC[C@]2(C)C(c3ccc4[nH]ncc4c3)=CC[C@@H]12` showed an IC50 in [1] greater than 10 µM.

On to `C[C@]12CC[C@H](O)CC1=CC[C@@H]1[C@@H]2CC[C@]2(C)C(c3ccc4ccncc4c3)=CC[C@@H]12`, for which, in assay [1], the IC50 came to 0.164 µM.

For `C[C@]12CC[C@H]3[C@@H](CC=C4C[C@@H](O)CC[C@@]43C)[C@@H]1CC[C@@H]2c1ccc2cn[nH]c2c1`, in [1], the IC50 is greater than 10 µM.
